Measured values taken from the RNAGym collection of RNA variant scans (doi:10.1126/science.aae0568).
Fewer inactive variants are shown than the library holds.

B1: tRNA (parent)
chain: GUUCCGUUGGCGUAAUGGUAACGCGUCUCCCUCCUAAGGAGAAGACUGCGGGUUCGAGUCCCGUACGGAACG

Variants of: B1
Experiment: yeast fitness relative to wild type (ratio to wild type); higher = fitter; tRNA-Arg(CCU), competitive growth, 37 C, YPD
In short: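 Variants of the tRNA-Arg(CCU) gene, chemically synthesised with a 3% per-site mutation rate at 69 sites, were placed at the native genomic locus in Saccharomyces cerevisiae. The pooled strains were competed in YPD at 37°C for 24 hours in six parallel replicates. Gene amplicons from the start population and from each end population were read by 100-nucleotide paired-end sequencing. Darwinian fitness relative to wild type came from changes in genotype frequencies; genotypes needed ≥ 100 starting reads, and estimates < 0.5 were set to 0.5.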

Variant	yeast fitness
U7A G25C C27G C31U A45U U64C	≤ 0.5
U7A G10A C33A A36C A69U	≤ 0.5
U7C A37U	0.625
U7A C11A C30U U32A	≤ 0.5
U7A U53A A65C A70G	≤ 0.5
U7A U53A	≤ 0.5
U7A C46G C61U	0.601
U7A A21U A45C	≤ 0.5
U7A U8C G17A C27G C29U U32C A43C G52A	≤ 0.5
G6C U53C A65G	≤ 0.5
U7C A14G U19G C29G C49A G52C G63A	≤ 0.5
U7A C33A A45C G68A	≤ 0.5
U7C A36G A43U C62G	0.603
U7A A15C C27A C61G	≤ 0.5
U7C A21U C24A C62U U64C	0.661
U7C A37G C55A G58C	≤ 0.5
U7C A21G G41C U53C U64A	≤ 0.5
U7A G38A A42U G51A U53G C60G	≤ 0.5
U7A G12C A57C	≤ 0.5
U7A C34U A65G C66G	≤ 0.5
U7A U8A G25A A40C C60U	≤ 0.5

Variant	yeast fitness
U7A G12C C27G C31A C46A C62G	≤ 0.5
U7C A21C C27U	≤ 0.5
U7A G9C A40C	0.623
U7A G10U	0.614
U7A G10C	0.617
U7A U53A A69C	0.545
U7A U16C A21U U26A C46U C60U	0.55
G6C U19G A43U G58C C66A	≤ 0.5
U7A A14C G25A C30G C49U	0.557
U7A G51A G52A A70G	≤ 0.5
G6U G63C	0.615
U7A C29G	≤ 0.5
U7A G10C G41A	≤ 0.5
U7A A20G C34A G44A C46U A70C	≤ 0.5
U7A C49U A65C	0.711
U7A G25C C27G C31U A45U C62U U64C	≤ 0.5
U7C A42U A43G	0.53
U7C A14G C29U C31U C33U	0.592
U7A C31A	0.634
U7A C11U C30U U59A A69C	≤ 0.5
U7A G10A A20C C29A	0.543

Variant	yeast fitness
U7A C24U C33A	≤ 0.5
U7A G12A	0.783
G6C U47A	0.818
U7A C24G C55G	≤ 0.5
U7A G23C A45G C60G	≤ 0.5
U7A C34A G56C G68C	≤ 0.5
U7A U19A A69C	0.502
U7C A40G A43C	0.77
G6C U59A C60U	≤ 0.5
U7A C49A A69C	≤ 0.5
G6C U53C	0.865
U7A U8A G10C C27G C34G A42G C55U	≤ 0.5
G6C U19C G38C G44C C46A	≤ 0.5
U7A A65U	0.996
U7A C61U	0.66
U7A A20U	0.776
U7A U28G C30A G52A	0.595
U7C A21U A36U A37C	≤ 0.5
U7C A37C A40C A45U A57C	0.573
U7C A20C	0.844
U7A C11U U16A G25A	≤ 0.5

Variant	yeast fitness
U7A A36C G51C	≤ 0.5
U7A A14G A65C	0.662
U7C A15G C27U C29U	≤ 0.5
U7A G18A	0.689
U7A G17A U59A	≤ 0.5
U7A A14G C31U G39C A40C A45U U47C G68C	≤ 0.5
U7C A36U G50C C60A	0.57
U7A G44C	0.718
U7A G44A	0.755
U7A G38A G52C A57C	≤ 0.5
U7C A14G U19G C29G C49A G52C	≤ 0.5
U7C A21C C34G U35G G44C C61G	0.636
U7C A37G A42C C49G C66G A70U	≤ 0.5
U7A A36U U64C	≤ 0.5
U7A U16C A21U U26A C46U	0.681
U7A U19C A43G C60G	≤ 0.5
U7C A42C C55U	≤ 0.5
G6U G18C C49G	≤ 0.5
U7A C29G G50A U64C	≤ 0.5
U7A C11G C60A	≤ 0.5
